According to ChEMBL document CHEMBL1144642, “Antiproliferative activity of 2-alkyl-4-halopiperidines and 2-alkyl-4-halo-1,2,5,6-tetrahydropyridines in solid tumor cell lines” (2007):

Tests used:
Format in all cases: functional
[1] = system: SW1573; test: Antiproliferative activity against human SW1573 cells after 48 hrs by SRB assay; settings: SW1573, 48 h
Summary of the method: (§1)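 NCI protocol, SRB read-out after 48 h continuous drug exposure. GI50, TGI and LC50 derived; 100 μM was the top concentration tested, with TGI and LC50 reported only when under 100 μM. GI50 values are means of two to four experiments ± standard deviation.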

[2] = system: A2780; test: Antiproliferative activity against human A2780 cells after 48 hrs by SRB assay; settings: A2780, 48 h; summary of the method: as §1
[3] = system: WiDr; test: Antiproliferative activity against human WiDr cells after 48 hrs by SRB assay; summary of the method: as §1
[4] = system: SW1573; test: Cell cycle arrest in human SW1573 cells assessed as accumulation at G2/M phase at 20 uM after 24 hrs relative to control
Summary of the method: (§2)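 Cells seeded at 0.7–1 × 10⁶ per well and left 24 h, then exposed 24 h to 10 or 20 μM beside untreated controls. Trypsinized, fixed in ice-cold 70% ethanol overnight at −20 °C, treated with RNAse and propidium iodide 30 min at 37 °C in the dark. DNA content read by flow cytometry (25,000 cells/sample); G2/M percentage compared with control.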

[5] = system: WiDr; test: Cell cycle arrest in human WiDr cells assessed as accumulation at G2/M phase at 20 uM after 24 hrs relative to control; summary of the method: as §2
[6] = system: SW1573; test: Cell cycle arrest in human SW1573 cells assessed as accumulation at G2/M phase at 10 uM after 24 hrs relative to control; summary of the method: as §2
[7] = system: WiDr; test: Cell cycle arrest in human WiDr cells assessed as accumulation at G2/M phase at 10 uM after 24 hrs relative to control; summary of the method: as §2

Row | Compound | GI50 [1] [µM] | GI50 [2] [µM] | GI50 [3] [µM] | further results
1 | Cc1ccc(S(=O)(=O)N2CCC(Cl)=CC2C2CCCCC2)cc1 (centres undefined) | 62 | 39 | 24 | –
2 | Cc1ccc(S(=O)(=O)N2CCC(Cl)=CC2c2ccccc2)cc1 (centres undefined) | 16 | 17 | 18 | LC50 [1]: 87 µM; TGI [1]: 37 µM; LC50 (50% lethal concentration) [2]: 86 µM; TGI [2]: 42 µM; LC50 (50% lethal concentration) [3]: 91 µM; TGI [3]: 77 µM
3 | Cc1ccc(S(=O)(=O)N2CC[C@@H](Br)C[C@@H]2C2CCCCC2)cc1 | 82 | > 100 | 14 | –
4 | Cc1ccc(S(=O)(=O)N2CC[C@@H](Br)C[C@@H]2c2ccccc2)cc1 | > 100 | > 100 | 36 | –
5 | Cc1ccc(S(=O)(=O)N2CC[C@@H](Br)C[C@@H]2Cc2ccccc2)cc1 | 73 | 63 | 37 | –
6 | Cc1ccc(S(=O)(=O)N2CC=C(Br)CC2)cc1 | > 100 | > 100 | > 100 | –
7 | Cc1ccc(S(=O)(=O)N2CCC(Br)=CC2C2CCCCC2)cc1 (centres undefined) | 65 | 44 | 18 | –
8 | Cc1ccc(S(=O)(=O)N2CCC(Br)=CC2c2ccccc2)cc1 (centres undefined) | 54 | 49 | 29 | –
9 | Cc1ccc(S(=O)(=O)N2CCC(Br)CC2)cc1 | > 100 | > 100 | > 100 | –
10 | Cc1ccc(S(=O)(=O)N2CC[C@@H](Cl)C[C@@H]2c2ccccc2)cc1 | > 100 | > 100 | 37 | –
11 | CCCCCCC[C@H]1C[C@H](Cl)CCN1S(=O)(=O)c1ccc(C)cc1 | > 100 | > 100 | 54 | –
12 | Cc1ccc(S(=O)(=O)N2CCC(Cl)CC2)cc1 | > 100 | > 100 | > 100 | –
13 | CCCCCCC[C@H]1C[C@H](Br)CCN1S(=O)(=O)c1ccc(C)cc1 | > 100 | > 100 | > 100 | –
14 | Cc1ccc(S(=O)(=O)N2CC=C(Cl)CC2)cc1 | > 100 | > 100 | > 100 | –
15 | Cc1ccc(S(=O)(=O)N2CCC(Cl)=CC2Cc2ccccc2)cc1 (centres undefined) | 6.6 | 4.8 | 3.3 | Activity [4]: 38%; Activity [5]: 81%; Activity [6]: 25%; Activity [7]: 53%; LC50 (50% lethal concentration) [3]: 79 µM; TGI [3]: 14 µM

The remaining compounds from weak to strong by GI50 [1], led by results:

Row | GI50 [1] [µM] | GI50 [2] [µM] | Compound | GI50 [3] [µM] | further results
16 | 53 | 72 | Cc1ccc(S(=O)(=O)N2CC[C@@H](Cl)C[C@@H]2C2CCCCC2)cc1 | 15 | –
17 | 49 | 92 | CCCCCCCC1C=C(Cl)CCN1S(=O)(=O)c1ccc(C)cc1 (centres undefined) | 50 | –
18 | 49 | > 100 | CCCCCCCC1C=C(Br)CCN1S(=O)(=O)c1ccc(C)cc1 (centres undefined) | 40 | –
19 | 31 | 35 | Cc1ccc(S(=O)(=O)N2CCC(Cl)=CC2CC(C)C)cc1 (centres undefined) | 21 | –
20 | 26 | 36 | Cc1ccc(S(=O)(=O)N2CCC(Br)=CC2CC(C)C)cc1 (centres undefined) | 16 | –
21 | 22 | 39 | Cc1ccc(S(=O)(=O)N2CC[C@@H](Br)C[C@@H]2CC(C)C)cc1 | 14 | –
22 | 21 | 27 | Cc1ccc(S(=O)(=O)N2CCC(Br)=CC2Cc2ccccc2)cc1 (centres undefined) | 24 | TGI [1]: 78 µM; TGI [2]: 77 µM; TGI [3]: 71 µM
23 | 19 | 36 | Cc1ccc(S(=O)(=O)N2CC[C@@H](Cl)C[C@@H]2CC(C)C)cc1 | 22 | –
24 | 12 | 19 | Cc1ccc(S(=O)(=O)N2CC[C@@H](Cl)C[C@@H]2Cc2ccccc2)cc1 | 20 | TGI [1]: 66 µM; TGI [2]: 50 µM
